Measured values as given in ChEMBL document CHEMBL1165965, “Synthesis and structure-activity relationships of 1,2,3,4-tetrahydropyrido[2,3-b]pyrazines as potent and selective inhibitors of the anaplastic lymphoma kinase” (Bioorg Med Chem, 2010).

Assays:
[1] = molecular target: LIM domain kinase 1 (Homo sapiens) (UniProt P53667); experiment: Inhibition of LIMK1 at 1 uM
In short: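 Single-concentration screen on the Ambit KINOMEscan platform, run against a panel of 250–400 kinases. Per-kinase inhibition was also summarized as S(90), the fraction of kinases inhibited by more than 90%.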

[2] = molecular target: T1, Tyrosine-protein kinase receptor TYRO3 (Homo sapiens) (UniProt Q06418); experiment: Inhibition of TYRO3 at 1 uM
T1 sequence (whole entry): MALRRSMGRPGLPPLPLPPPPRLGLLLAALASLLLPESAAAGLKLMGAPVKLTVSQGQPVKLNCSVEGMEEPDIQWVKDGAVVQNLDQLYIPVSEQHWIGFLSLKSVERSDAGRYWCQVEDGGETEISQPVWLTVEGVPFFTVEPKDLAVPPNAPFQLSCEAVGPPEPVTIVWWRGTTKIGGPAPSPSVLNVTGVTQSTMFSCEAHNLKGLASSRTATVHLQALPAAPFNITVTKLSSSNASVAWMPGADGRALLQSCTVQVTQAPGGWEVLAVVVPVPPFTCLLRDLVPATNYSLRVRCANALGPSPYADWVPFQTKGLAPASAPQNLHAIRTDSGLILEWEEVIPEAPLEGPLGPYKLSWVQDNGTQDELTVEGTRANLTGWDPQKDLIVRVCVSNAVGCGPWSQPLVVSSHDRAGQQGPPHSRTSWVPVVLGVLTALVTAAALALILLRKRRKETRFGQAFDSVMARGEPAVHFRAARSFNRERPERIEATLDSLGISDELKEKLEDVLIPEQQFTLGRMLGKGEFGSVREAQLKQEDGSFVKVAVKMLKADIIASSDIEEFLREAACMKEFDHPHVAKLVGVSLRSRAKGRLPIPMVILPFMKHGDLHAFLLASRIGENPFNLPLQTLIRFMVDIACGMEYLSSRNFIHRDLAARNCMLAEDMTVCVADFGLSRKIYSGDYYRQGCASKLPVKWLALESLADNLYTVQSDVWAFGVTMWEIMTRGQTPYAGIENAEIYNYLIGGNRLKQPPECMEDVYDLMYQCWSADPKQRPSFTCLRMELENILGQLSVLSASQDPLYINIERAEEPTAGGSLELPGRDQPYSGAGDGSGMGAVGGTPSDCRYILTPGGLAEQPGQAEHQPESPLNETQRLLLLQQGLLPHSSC

[3] = molecular target: T2, Serine/threonine-protein kinase PLK4 (Homo sapiens) (UniProt O00444); experiment: Inhibition of PLK4 at 1 uM
T2 sequence (whole entry): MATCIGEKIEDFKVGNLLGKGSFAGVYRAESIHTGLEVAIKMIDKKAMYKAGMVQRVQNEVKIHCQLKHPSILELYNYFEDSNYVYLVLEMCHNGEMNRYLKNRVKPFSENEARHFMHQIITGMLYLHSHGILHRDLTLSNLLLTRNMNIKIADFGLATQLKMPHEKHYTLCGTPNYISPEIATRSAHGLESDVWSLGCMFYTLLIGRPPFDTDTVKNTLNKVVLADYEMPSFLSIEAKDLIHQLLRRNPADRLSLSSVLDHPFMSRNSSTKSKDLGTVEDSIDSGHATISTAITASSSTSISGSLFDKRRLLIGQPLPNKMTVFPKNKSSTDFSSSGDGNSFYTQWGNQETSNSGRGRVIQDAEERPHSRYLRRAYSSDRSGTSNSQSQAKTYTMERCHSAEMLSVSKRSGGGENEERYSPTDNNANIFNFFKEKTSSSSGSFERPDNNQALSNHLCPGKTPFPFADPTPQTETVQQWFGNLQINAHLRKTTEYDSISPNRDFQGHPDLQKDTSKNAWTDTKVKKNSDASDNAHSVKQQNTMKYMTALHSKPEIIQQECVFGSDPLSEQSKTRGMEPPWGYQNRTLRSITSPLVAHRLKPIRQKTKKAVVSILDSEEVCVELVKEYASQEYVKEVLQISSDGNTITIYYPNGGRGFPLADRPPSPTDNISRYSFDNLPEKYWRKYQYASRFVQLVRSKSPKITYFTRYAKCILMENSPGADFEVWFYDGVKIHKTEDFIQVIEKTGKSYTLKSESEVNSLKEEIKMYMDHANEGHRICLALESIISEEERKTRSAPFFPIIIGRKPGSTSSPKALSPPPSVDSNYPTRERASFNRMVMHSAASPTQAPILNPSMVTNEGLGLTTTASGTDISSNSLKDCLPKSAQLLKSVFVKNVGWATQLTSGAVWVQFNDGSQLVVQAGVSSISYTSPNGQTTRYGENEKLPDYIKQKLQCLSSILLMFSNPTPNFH

[4] = molecular target: T3, Mitogen-activated protein kinase 15 (Homo sapiens) (UniProt Q8TD08); experiment: Inhibition of ERK8 at 1 uM
T3 sequence (whole entry): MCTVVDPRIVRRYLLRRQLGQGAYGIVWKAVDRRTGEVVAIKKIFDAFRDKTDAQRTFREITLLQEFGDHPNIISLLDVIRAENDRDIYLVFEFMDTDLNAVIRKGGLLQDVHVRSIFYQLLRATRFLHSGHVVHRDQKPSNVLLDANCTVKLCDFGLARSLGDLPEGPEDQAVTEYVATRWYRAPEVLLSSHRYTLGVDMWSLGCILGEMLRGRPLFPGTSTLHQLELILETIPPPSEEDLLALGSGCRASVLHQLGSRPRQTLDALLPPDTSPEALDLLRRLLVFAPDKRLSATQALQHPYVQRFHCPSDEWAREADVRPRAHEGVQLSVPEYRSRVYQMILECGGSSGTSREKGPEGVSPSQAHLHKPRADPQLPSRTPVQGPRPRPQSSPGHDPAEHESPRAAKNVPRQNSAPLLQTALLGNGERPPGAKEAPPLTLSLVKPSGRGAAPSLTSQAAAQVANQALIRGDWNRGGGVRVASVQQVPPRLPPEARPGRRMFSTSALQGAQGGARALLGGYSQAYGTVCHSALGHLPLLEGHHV

[5] = molecular target: T4, Cyclin-dependent kinase-like 2 (Homo sapiens) (UniProt Q92772); experiment: Inhibition of CDKL2 at 1 uM
T4 sequence (whole entry): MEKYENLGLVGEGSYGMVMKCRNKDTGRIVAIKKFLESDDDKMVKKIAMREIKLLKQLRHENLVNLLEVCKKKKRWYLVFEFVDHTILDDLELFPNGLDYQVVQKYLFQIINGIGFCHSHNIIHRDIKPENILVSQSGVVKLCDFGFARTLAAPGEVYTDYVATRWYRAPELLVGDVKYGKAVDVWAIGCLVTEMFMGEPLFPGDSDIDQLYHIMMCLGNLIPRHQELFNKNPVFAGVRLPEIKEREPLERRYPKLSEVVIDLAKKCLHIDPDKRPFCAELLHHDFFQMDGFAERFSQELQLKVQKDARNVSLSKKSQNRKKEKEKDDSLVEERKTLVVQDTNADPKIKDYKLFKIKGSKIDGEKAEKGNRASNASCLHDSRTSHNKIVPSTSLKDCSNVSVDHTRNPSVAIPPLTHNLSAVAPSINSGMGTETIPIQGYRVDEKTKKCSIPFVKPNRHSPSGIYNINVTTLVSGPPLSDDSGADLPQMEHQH

LIM domain kinase 1 (Homo sapiens), sequence (P53667 whole entry, looked up, the tested form may be a part): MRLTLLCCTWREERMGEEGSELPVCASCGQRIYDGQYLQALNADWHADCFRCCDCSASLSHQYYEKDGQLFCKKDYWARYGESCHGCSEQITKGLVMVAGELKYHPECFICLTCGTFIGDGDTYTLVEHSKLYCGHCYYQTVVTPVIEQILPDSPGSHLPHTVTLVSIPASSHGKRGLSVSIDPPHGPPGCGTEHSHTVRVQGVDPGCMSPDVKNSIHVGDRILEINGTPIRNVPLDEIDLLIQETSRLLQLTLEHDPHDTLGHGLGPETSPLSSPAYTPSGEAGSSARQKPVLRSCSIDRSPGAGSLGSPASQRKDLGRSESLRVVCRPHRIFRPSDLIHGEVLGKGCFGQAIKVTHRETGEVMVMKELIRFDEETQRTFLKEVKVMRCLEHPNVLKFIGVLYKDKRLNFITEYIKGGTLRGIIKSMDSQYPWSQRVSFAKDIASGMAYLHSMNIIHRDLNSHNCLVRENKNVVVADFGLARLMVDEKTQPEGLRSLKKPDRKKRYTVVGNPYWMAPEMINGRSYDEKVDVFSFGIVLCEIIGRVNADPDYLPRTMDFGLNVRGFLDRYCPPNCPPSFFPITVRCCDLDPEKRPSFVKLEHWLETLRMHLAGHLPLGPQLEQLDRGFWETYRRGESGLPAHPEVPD

SMILES | inhibition [1] | inhibition [2] | inhibition [3] | inhibition [4] | inhibition [5]
CN1CCN(c2ccc(-c3cnc4c(c3)N(Cc3cc(F)ccc3F)CCN4)cn2)CC1 | < 50% | < 50% | < 50% | < 50% | < 50%
CC(=O)N1CCN(c2cc(-c3cnc4c(c3)N(Cc3cc(Cl)ccc3C(F)(F)F)CCN4)ccn2)CC1 | < 50% | < 50% | < 50% | < 50% | < 50%
CN1CCN(c2ccc(-c3cnc4c(c3)N(Cc3c(F)ccc(F)c3Cl)CCN4)cn2)CC1 | < 50% | < 50% | < 50% | < 50% | < 50%
FC(F)(F)c1ccc(Cl)cc1CN1CCNc2ncc(-c3ccnc(N4CCNCC4)c3)cc21 | < 50% | < 50% | < 50% | < 50% | < 50%
CN1CCN(c2ccc(-c3cnc4c(c3)N(Cc3cc(Cl)ccc3Cl)CCN4)cn2)CC1 | < 50% | < 50% | < 50% | < 50% | < 50%
O=C(c1ccc(-c2cnc3c(c2)N(Cc2cc(Cl)ccc2C(F)(F)F)CCN3)cc1)N1CCC(N2CCCC2)CC1 | < 50% | < 50% | 92.4% |  | 
O=C(O)c1ccc(-c2cnc3c(c2)N(Cc2cc(Cl)ccc2C(F)(F)F)CCN3)cc1 | < 50% | < 50% | 91.7% |  | 
CN1CCN(c2ccc(-c3cnc4c(c3)N(Cc3cc(Cl)ccc3C(F)(F)F)CCN4)cn2)CC1 | < 50% | < 50% | < 50% | < 50% | < 50%
O=C(c1ccc(-c2cnc3c(c2)N(Cc2cc(Cl)ccc2C(F)(F)F)CCN3)cc1)N1CCCCC1 | < 50% | < 50% | < 50% |  | 
COC1CCN(C(=O)c2ccc(-c3cnc4c(c3)N(Cc3cc(Cl)ccc3C(F)(F)F)CCN4)cc2)CC1 | < 50% | < 50% | 73.8% |  | 
